Test results as given in ChEMBL document CHEMBL4152188, “Design, synthesis and biological evaluation of C(4) substituted monobactams as antibacterial agents against multidrug-resistant Gram-negative bacteria” (Eur J Med Chem, 2018).
In brackets after ≈: the same amount, converted by molar mass.

Columns and labels:
Type in all cases: functional
Escherichia coli [1] = assay: Antibacterial activity against extended-spectrum beta-lactamase producing Escherichia coli isolate 212648 after 18 hrs by CLSI broth microdilution method; details: isolate 212648, 18 h
Escherichia coli [2] = assay: Selectivity index, ratio of MIC for against extended-spectrum beta-lactamase producing Escherichia coli isolate 208687 to MIC for extended-spectrum beta-lactamase producing Escherichia coli isolate 208687 in presence of BPL
Escherichia coli [3] = assay: Antibacterial activity against Escherichia coli isolate 210737 after 18 hrs by CLSI broth microdilution method; details: isolate 210737, 18 h
Escherichia coli [4] = assay: Antibacterial activity against extended-spectrum beta-lactamase producing Escherichia coli isolate 208687 after 18 hrs by CLSI broth microdilution method; details: isolate 208687, 18 h
Escherichia coli [5] = assay: Antibacterial activity against extended-spectrum beta-lactamase producing Escherichia coli isolate 208687 after 18 hrs in presence of BPL by CLSI broth microdilution method; details: isolate 208687, 18 h
How it was run: (§1)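 CLSI broth microdilution against clinical isolates (ESBL E. coli, KPC-2 MDR K. pneumoniae, IMP-4 MDR P. aeruginosa; five per species). Iron limitation: Mueller-Hinton broth supplemented with 16 mg/liter 2,2'-bipyridyl to complex iron and induce iron uptake systems. Read-out: MIC.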

Escherichia coli [6] = assay: Antibacterial activity against Escherichia coli isolate 210737 after 18 hrs in presence of BPL by CLSI broth microdilution method; details: isolate 210737, 18 h; how it was run: as §1
Escherichia coli [7] = assay: Selectivity index, ratio of MIC for against Escherichia coli isolate 210737 to MIC for Escherichia coli isolate 210737 in presence of BPL
Escherichia coli [8] = assay: Antibacterial activity against extended-spectrum beta-lactamase producing Escherichia coli isolate 212648 after 18 hrs in presence of BPL by CLSI broth microdilution method; details: isolate 212648, 18 h; how it was run: as §1
Escherichia coli [9] = assay: Selectivity index, ratio of MIC for against extended-spectrum beta-lactamase producing Escherichia coli isolate 212648 to MIC for extended-spectrum beta-lactamase producing Escherichia coli isolate 212648 in presence of BPL
Escherichia coli [10] = assay: Antibacterial activity against extended-spectrum beta-lactamase producing Escherichia coli isolate 209285 after 18 hrs by CLSI broth microdilution method; details: isolate 209285, 18 h
Escherichia coli [11] = assay: Antibacterial activity against extended-spectrum beta-lactamase producing Escherichia coli isolate 209285 after 18 hrs in presence of BPL by CLSI broth microdilution method; details: isolate 209285, 18 h; how it was run: as §1
Escherichia coli [12] = assay: Selectivity index, ratio of MIC for against extended-spectrum beta-lactamase producing Escherichia coli isolate 209285 to MIC for extended-spectrum beta-lactamase producing Escherichia coli isolate 209285 in presence of BPL
Escherichia coli [13] = assay: Antibacterial activity against extended-spectrum beta-lactamase producing Escherichia coli isolate 106342 after 18 hrs by CLSI broth microdilution method; details: isolate 106342, 18 h
Escherichia coli [14] = assay: Antibacterial activity against extended-spectrum beta-lactamase producing Escherichia coli isolate 106342 after 18 hrs in presence of BPL by CLSI broth microdilution method; details: isolate 106342, 18 h; how it was run: as §1
Escherichia coli [15] = assay: Selectivity index, ratio of MIC for against extended-spectrum beta-lactamase producing Escherichia coli isolate 106342 to MIC for extended-spectrum beta-lactamase producing Escherichia coli isolate 106342 in presence of BPL
Klebsiella pneumoniae [16] = assay: Antibacterial activity against KPC-2 producing Klebsiella pneumoniae isolate 212423 after 18 hrs by CLSI broth microdilution method; details: isolate 212423, 18 h
Klebsiella pneumoniae [17] = assay: Antibacterial activity against KPC-2 producing Klebsiella pneumoniae isolate 212423 after 18 hrs in presence of BPL by CLSI broth microdilution method; details: isolate 212423, 18 h; how it was run: as §1
Klebsiella pneumoniae [18] = assay: Selectivity index, ratio of MIC for against KPC-2 producing Klebsiella pneumoniae isolate 212423 to MIC for against KPC-2 producing Klebsiella pneumoniae isolate 212423 in presence of BPL
Klebsiella pneumoniae [19] = assay: Antibacterial activity against KPC-2 producing Klebsiella pneumoniae isolate 209632 after 18 hrs by CLSI broth microdilution method; details: isolate 209632, 18 h
Klebsiella pneumoniae [20] = assay: Antibacterial activity against KPC-2 producing Klebsiella pneumoniae isolate 209632 after 18 hrs in presence of BPL by CLSI broth microdilution method; details: isolate 209632, 18 h; how it was run: as §1
Klebsiella pneumoniae [21] = assay: Selectivity index, ratio of MIC for against KPC-2 producing Klebsiella pneumoniae isolate 209632 to MIC for against KPC-2 producing Klebsiella pneumoniae isolate 209632 in presence of BPL
Klebsiella pneumoniae [22] = assay: Antibacterial activity against KPC-2 producing Klebsiella pneumoniae isolate 209735 after 18 hrs by CLSI broth microdilution method; details: isolate 209735, 18 h
Klebsiella pneumoniae [23] = assay: Antibacterial activity against KPC-2 producing Klebsiella pneumoniae isolate 209735 after 18 hrs in presence of BPL by CLSI broth microdilution method; details: isolate 209735, 18 h; how it was run: as §1
Klebsiella pneumoniae [24] = assay: Selectivity index, ratio of MIC for against KPC-2 producing Klebsiella pneumoniae isolate 209735 to MIC for against KPC-2 producing Klebsiella pneumoniae isolate 209735 in presence of BPL
Klebsiella pneumoniae [25] = assay: Antibacterial activity against KPC-2 producing Klebsiella pneumoniae isolate 212232 after 18 hrs by CLSI broth microdilution method; details: isolate 212232, 18 h
Klebsiella pneumoniae [26] = assay: Antibacterial activity against KPC-2 producing Klebsiella pneumoniae isolate 212232 after 18 hrs in presence of BPL by CLSI broth microdilution method; details: isolate 212232, 18 h; how it was run: as §1
Klebsiella pneumoniae [27] = assay: Selectivity index, ratio of MIC for against KPC-2 producing Klebsiella pneumoniae isolate 212232 to MIC for against KPC-2 producing Klebsiella pneumoniae isolate 212232 in presence of BPL
Klebsiella pneumoniae [28] = assay: Antibacterial activity against KPC-2 producing Klebsiella pneumoniae isolate 212229 after 18 hrs by CLSI broth microdilution method; details: isolate 212229, 18 h
Klebsiella pneumoniae [29] = assay: Antibacterial activity against KPC-2 producing Klebsiella pneumoniae isolate 212229 after 18 hrs in presence of BPL by CLSI broth microdilution method; details: isolate 212229, 18 h; how it was run: as §1
Klebsiella pneumoniae [30] = assay: Selectivity index, ratio of MIC for against KPC-2 producing Klebsiella pneumoniae isolate 212229 to MIC for against KPC-2 producing Klebsiella pneumoniae isolate 212229 in presence of BPL
Pseudomonas aeruginosa [31] = assay: Antibacterial activity against IMP-4 producing Pseudomonas aeruginosa isolate 212886 after 18 hrs by CLSI broth microdilution method; details: isolate 212886, 18 h
Pseudomonas aeruginosa [32] = assay: Antibacterial activity against IMP-4 producing Pseudomonas aeruginosa isolate 212886 after 18 hrs in presence of BPL by CLSI broth microdilution method; details: isolate 212886, 18 h; how it was run: as §1
Pseudomonas aeruginosa [33] = assay: Selectivity index, ratio of MIC for against IMP-4 producing Pseudomonas aeruginosa isolate 212886 to MIC for against IMP-4 producing Pseudomonas aeruginosa isolate 212886 in presence of BPL
Pseudomonas aeruginosa [34] = assay: Antibacterial activity against IMP-4 producing Pseudomonas aeruginosa isolate 209471 after 18 hrs by CLSI broth microdilution method; details: isolate 209471, 18 h
Pseudomonas aeruginosa [35] = assay: Antibacterial activity against IMP-4 producing Pseudomonas aeruginosa isolate 209471 after 18 hrs in presence of BPL by CLSI broth microdilution method; details: isolate 209471, 18 h; how it was run: as §1
Pseudomonas aeruginosa [36] = assay: Selectivity index, ratio of MIC for against IMP-4 producing Pseudomonas aeruginosa isolate 209471 to MIC for against IMP-4 producing Pseudomonas aeruginosa isolate 209471 in presence of BPL
Pseudomonas aeruginosa [37] = assay: Antibacterial activity against IMP-4 producing Pseudomonas aeruginosa isolate 208247 after 18 hrs by CLSI broth microdilution method; details: isolate 208247, 18 h
Pseudomonas aeruginosa [38] = assay: Antibacterial activity against IMP-4 producing Pseudomonas aeruginosa isolate 208247 after 18 hrs in presence of BPL by CLSI broth microdilution method; details: isolate 208247, 18 h; how it was run: as §1
Pseudomonas aeruginosa [39] = assay: Selectivity index, ratio of MIC for against IMP-4 producing Pseudomonas aeruginosa isolate 208247 to MIC for against IMP-4 producing Pseudomonas aeruginosa isolate 208247 in presence of BPL
Pseudomonas aeruginosa [40] = assay: Antibacterial activity against IMP-4 producing Pseudomonas aeruginosa isolate 209321 after 18 hrs by CLSI broth microdilution method; details: isolate 209321, 18 h
Pseudomonas aeruginosa [41] = assay: Antibacterial activity against IMP-4 producing Pseudomonas aeruginosa isolate 209321 after 18 hrs in presence of BPL by CLSI broth microdilution method; details: isolate 209321, 18 h; how it was run: as §1
Pseudomonas aeruginosa [42] = assay: Selectivity index, ratio of MIC for against IMP-4 producing Pseudomonas aeruginosa isolate 209321 to MIC for against IMP-4 producing Pseudomonas aeruginosa isolate 209321 in presence of BPL
Pseudomonas aeruginosa [43] = assay: Antibacterial activity against IMP-4 producing Pseudomonas aeruginosa isolate 207272 after 18 hrs by CLSI broth microdilution method; details: isolate 207272, 18 h
Pseudomonas aeruginosa [44] = assay: Antibacterial activity against IMP-4 producing Pseudomonas aeruginosa isolate 207272 after 18 hrs in presence of BPL by CLSI broth microdilution method; details: isolate 207272, 18 h; how it was run: as §1
Pseudomonas aeruginosa [45] = assay: Selectivity index, ratio of MIC for against IMP-4 producing Pseudomonas aeruginosa isolate 207272 to MIC for against IMP-4 producing Pseudomonas aeruginosa isolate 207272 in presence of BPL

MIC (Escherichia coli [1]): 1 µg/mL (≈ 1.7 µM)
MIC (Escherichia coli [3]): 0.5 µg/mL (≈ 0.85 µM)
MIC (Escherichia coli [4]): 1 µg/mL (≈ 1.7 µM)
MIC (Escherichia coli [5]): 0.25 µg/mL
MIC (Escherichia coli [6]): 0.5 µg/mL
MIC (Escherichia coli [8]): 0.5 µg/mL
MIC (Escherichia coli [10]): 1 µg/mL (≈ 1.7 µM)
MIC (Escherichia coli [11]): 0.5 µg/mL
MIC (Escherichia coli [13]): 1 µg/mL (≈ 1.7 µM)
MIC (Escherichia coli [14]): 1 µg/mL
MIC (Klebsiella pneumoniae [16]): 2 µg/mL (≈ 3.4 µM)
MIC (Klebsiella pneumoniae [17]): 1 µg/mL
MIC (Klebsiella pneumoniae [19]): 2 µg/mL (≈ 3.4 µM)
MIC (Klebsiella pneumoniae [20]): 1 µg/mL
MIC (Klebsiella pneumoniae [22]): 2 µg/mL (≈ 3.4 µM)
MIC (Klebsiella pneumoniae [23]): 1 µg/mL
MIC (Klebsiella pneumoniae [25]): 8 µg/mL (≈ 13.6 µM)
MIC (Klebsiella pneumoniae [26]): 0.5 µg/mL
MIC (Klebsiella pneumoniae [28]): 2 µg/mL (≈ 3.4 µM)
MIC (Klebsiella pneumoniae [29]): 1 µg/mL
MIC (Pseudomonas aeruginosa [31]): > 64 µg/mL
MIC (Pseudomonas aeruginosa [32]): 16 µg/mL
MIC (Pseudomonas aeruginosa [34]): 64 µg/mL (≈ 109 µM)
MIC (Pseudomonas aeruginosa [35]): 32 µg/mL
MIC (Pseudomonas aeruginosa [37]): 64 µg/mL (≈ 109 µM)
MIC (Pseudomonas aeruginosa [38]): 64 µg/mL
MIC (Pseudomonas aeruginosa [40]): 64 µg/mL (≈ 109 µM)
MIC (Pseudomonas aeruginosa [41]): 64 µg/mL
MIC (Pseudomonas aeruginosa [43]): > 64 µg/mL
MIC (Pseudomonas aeruginosa [44]): 64 µg/mL
SMILES: CC(=O)OC[C@@H]1[C@H](NC(=O)/C(=N\OC(c2cc(=O)c(O)cn2O)C(C)C)c2csc(N)n2)C(=O)N1S(=O)(=O)O (stereo not given in full)
Selectivity Index (Escherichia coli [2]): 4
Selectivity Index (Escherichia coli [7]): 1
Selectivity Index (Escherichia coli [9]): 2
Selectivity Index (Escherichia coli [12]): 2
Selectivity Index (Escherichia coli [15]): 1
Selectivity Index (Klebsiella pneumoniae [18]): 2
Selectivity Index (Klebsiella pneumoniae [21]): 2
Selectivity Index (Klebsiella pneumoniae [24]): 2
Selectivity Index (Klebsiella pneumoniae [27]): 16
Selectivity Index (Klebsiella pneumoniae [30]): 2
Selectivity Index (Pseudomonas aeruginosa [33]): >4
Selectivity Index (Pseudomonas aeruginosa [36]): 2
Selectivity Index (Pseudomonas aeruginosa [39]): 1
Selectivity Index (Pseudomonas aeruginosa [42]): 1
Selectivity Index (Pseudomonas aeruginosa [45]): >1
